Bioassay records from PubChem.
An excerpt weighted towards active compounds, which were near 2.2% of everything screened.
SKN-1 block: suppressors of acrylamide-induced Pgst-4::GFP reporter in worms, primary screen, SKN-1 inhibitor project, whole organism, uHTS, GFP/RFP fluorescence ratio, strain VP596. 0.49% of 360,000 active. C. elegans VP596 Pgst-4::GFP/RFP ratio, 24 h. inhibition, % at 21.8 µM;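 active = interference check ratio from 0.5 to 1.5 plus GFP to RFP signal ratio inhibition reaching or exceeding a fixed threshold, cut at about 30% in these data, passing the limit was not always enough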
proKLK7 act: proKLK7 zymogen activators, primary screen, biochemical, fluorescence intensity. purified proKLK7, EDANS-DABCYL substrate fluorescence; 100% is mature enzyme control, 0% vehicle. AID 652039, 2013. 0.9% of 370,000 active. activation, % at 7 µM;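 active = activation above the mean of all tested compounds plus 3 SD, computed per campaign excluding outliers beyond control limits, cut at about 13% in these data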
Target sequence (P49862 whole entry, looked up): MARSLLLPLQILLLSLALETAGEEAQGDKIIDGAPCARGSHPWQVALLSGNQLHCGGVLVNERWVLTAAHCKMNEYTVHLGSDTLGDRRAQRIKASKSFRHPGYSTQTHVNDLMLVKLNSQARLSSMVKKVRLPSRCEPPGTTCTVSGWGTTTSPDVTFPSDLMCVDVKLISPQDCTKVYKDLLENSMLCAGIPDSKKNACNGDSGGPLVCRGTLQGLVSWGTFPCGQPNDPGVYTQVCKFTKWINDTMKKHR
DDE Tn6 FP inh: inhibitors of Tn6 peptide binding to fibrin DD(E), primary screen, biochemical, fluorescence polarization, human fibrin, Tn6 probe | 0.21% of 370,000 active | Fibrinogen beta chain (Homo sapiens), P02675 | inhibition, % at 8.3 µM | AID 720509, 2013 | Fibrin DD(E) TRITC-Tn6 fluorescence polarization displacement;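 active = inhibition above a per-campaign cutoff: mean of compounds within control limits plus 3 SD, cut at about 15% in these data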
Neddyl block: inhibitors of cullin neddylation, primary screen, biochemical, TR-FRET, uHTS, NAE and Ubc12. NEDD8-conjugating enzyme Ubc12 (Homo sapiens) + NEDD8-activating enzyme E1 regulatory …. calls only at 25 µM. 0.58% of 360,000 active. AID 651699, 2012; in the data active = inhibition above about 36%
DDE Tn7 FP inh: inhibitors of Tn7 peptide binding to fibrin DD(E), primary screen, biochemical, fluorescence polarization, human fibrin, Tn7 probe | AID 720508, 2013 | Fibrinogen beta chain (Homo sapiens), P02675 | 0.13% of 370,000 active | FP displacement of FITC-Tn7 peptide from fibrin DD(E); 0% = median of compound wells per plate | inhibition, % at 8.3 µM;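 active = inhibition above the mean of compounds falling within the control limits plus 3 SD of them, cut at about 14% in these data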
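Assay system: Fibrin-DD(E) protein isolated from polymerized human fibrin clots; read-out basis: percent inhibition; medium: Tris/NaCl/CaCl2 buffer, pH 7.8; signal: FP measurement; incubation: 10 min plus 3 h, room temperature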
MT1-MMP act inh: blockers of MT1-MMP proenzyme processing, primary screen, HT1080 RFP-PRO-GFP cells, GFP/RFP fluorescence | 0.061% of 360,000 active | GFP/RFP ratio fluorescence, overnight; percent of plate control window, DMSO zero | Matrix metalloproteinase-14 (Homo sapiens), P50281 | GFP/RFP ratio change, % at 20 µM | AID 651647, 2012;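 active = GFP/RFP ratio change of at least 30% with cell ATP level not reduced by more than half and red fluorescence within 50% of control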
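Test system: HT1080 RFP-PRO-GFP cells; Benchmarks: DMSO and RFP-L50D-GFP cell wells; Timing: cells overnight before dosing, compound overnight, 37 °C, 5% CO2; Compound: one 20 µM compound dose with 1% DMSO; Read-out: GFP/RFP fluorescence ratio.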
Of the large screens only hits and unclear results are named; the others gave an inactive call.

Cc1c(C(=O)N(C)c2ccc(Cl)cc2)cnn1-c1ccccc1	SKN-1 block 38.0
O=C(NNC(=O)c1ccccc1-n1cccc1)c1ccc(Cl)cc1	SKN-1 block 37
Cc1cc(C)c(S(=O)(=O)N2CCOC2CNC(=O)C(=O)NCCc2c[nH]c3ccccc23)c(C)c1 (stereo unspecified)	none
O=C(Nc1ccc(-c2nc3cccnc3s2)cc1)c1ccco1	SKN-1 block 46.1
Cc1cc(C(=O)COC(=O)c2cnccn2)c(C)n1-c1ccc(Br)cc1	none
Clc1ccc(C=Cc2ccccn2)cc1	SKN-1 block 72.3
Cc1ccc(-c2csc(-c3ccncc3)n2)cc1	SKN-1 block 41
Cc1ccc(C(=O)CC2(O)C(=O)N(Cc3ccccc3)c3ccccc32)o1 (stereo unspecified)	none
C/C=C/C=N\NC(=O)c1ccncc1	none
CCn1c2ccccc2c2nc3cc(C(=O)O)ccc3nc21	none
CN(N=O)c1ccc(CC2CCc3ccccc32)cc1 (stereo unspecified)	SKN-1 block 43.6
Cc1cc(C)c2ccc3c(C)c(C)nc3c2[nH]1	SKN-1 block 53.2
CCn1c(SCC(=O)Nc2nccs2)nnc1-c1cccnc1	none
CCN1CCc2c(sc(NC(=O)c3ccc4ccccc4c3)c2C(N)=O)C1	Neddyl block active
CC(=O)O[C@H]1[C@@H](O)[C@H](O)[C@H](Oc2c(O)c(C)c3c4c2[C@@H](C)CC[C@@H]4[C@@H](C)C[C@@H]3C=C(C)C)O[C@H]1C	SKN-1 block 40.4
Cc1cc(C(F)(F)F)nn1CC(=O)NNC(=S)Nc1ccc(Cl)cc1	none
CCOc1ccccc1N1C(=O)CC(N(O)c2ccccc2)C1=O (stereo unspecified)	proKLK7 act 67
CCOc1ccc(C(=O)CCC(=O)Nc2cccc(S(=O)(=O)N3CCCCC3)c2)cc1	none
CCC1Oc2ccccc2N(CC(=O)NCCCN2CCCC2)C1=O (stereo unspecified)	none
c1csc(-c2nc3c4ccccc4c4ccccc4c3[nH]2)c1	proKLK7 act 18 (not shown: Neddyl block)
COc1ccc2nc(C3CCCCC3)c3c(c2c1)CCC3	none
O=C(NC(c1ccc(-c2ccccc2)cc1)c1cnccn1)C1CCN(Cc2cccs2)CC1 (stereo unspecified)	SKN-1 block 46
Fc1ccc(COc2ccc(-c3nnco3)cc2)c(Cl)c1	SKN-1 block 86.7
CCc1cc2c(=O)c(-c3nc4ccccc4n3C)c(COCC(=O)O)oc2cc1OC(=O)C(C)(C)C	none
CC(C)OC(=O)C(C(=O)C(F)(F)F)c1cc(NS(=O)(=O)c2ccc3ccccc3c2)c2ccccc2c1O (stereo unspecified)	none (no result: proKLK7 act, DDE Tn6 FP inh, DDE Tn7 FP inh)
Cc1ccc(C2=NN(S(C)(=O)=O)C(c3ccc4c(c3)OCO4)C2)cc1 (stereo unspecified)	SKN-1 block 38
C/C(=N\NC(=O)CCCNc1ccc(C)cc1)c1ccccn1	none
COC(=O)[C@]12C[C@H](CC(=O)N3CCOCC3)C(=O)N(Cc3ccc4c(c3)OCO4)C1=C[C@H](C(C)C)O[C@@H]2C1CC1	none (no result: SKN-1 block, Neddyl block, MT1-MMP act inh)
Clc1ccc2oc(SCc3cccnc3)nc2c1	SKN-1 block 41
Cc1ccccc1NC(=O)CSc1nnnn1C	none
Cc1cc(=O)c2c([nH]1)c(C)cc1[nH]c(C)c(C)c12	Neddyl block active
CCC(=O)c1cc2c(C)cc(=O)oc2c(C)c1O	none
COc1ccc(-c2nnc(-c3ccc(Br)o3)o2)cc1OC	SKN-1 block 36
Cc1ccccc1CNC(=O)c1ccccc1C	none
CN1/C(=C\C(=O)Nc2cccc(Cl)c2)C(C)(C)c2ccccc21	SKN-1 block 50
COc1cc(/C=C(\CCC(=O)O)c2nc3ccccc3s2)ccc1OCC(=O)Nc1c(Cl)cccc1Cl	Neddyl block active
O=C(Nc1ccc(Cl)c(Cl)c1)c1ccccc1	SKN-1 block 43
Cc1cccc(C)c1N1C(=O)C(Cl)=C(N2CCCC2)C1=O	none
CC12CCC(O)CC1=CCC1C2CCC2(C)C(c3ccn[nH]3)CCC12 (stereo unspecified)	none
CCCCN(CC)Cc1c(C)[nH]c2ccccc2c1=O	none
O=c1[nH]c2ccccc2c(=O)c2ccccc12	none
COCOCCn1cc(CN2CCS(=O)(=O)N(Cc3ccc(-c4cccc(N(C)C)c4)cc3)C(C(C)C)C2=O)nn1 (stereo unspecified)	SKN-1 block 35.7
NC(=O)CC(NC(=O)Cc1ccc(Cl)cc1)c1ccc(NCCc2ccccc2F)c([N+](=O)[O-])c1 (stereo unspecified)	none
O=c1c2ccccc2nc2n1CCCN2	Neddyl block active
c1ccc(N=Nc2ccc3cccccc2-3)cc1	SKN-1 block 45
O=C(Oc1ccc(OC(=O)c2ccco2)c(S(=O)(=O)c2ccc(Br)cc2)c1)c1ccco1	SKN-1 block 36.4 (no result: proKLK7 act, DDE Tn6 FP inh, DDE Tn7 FP inh)
O=C(c1cc(-c2ccncc2)nc2ccccc12)N1CCCC(C(F)(F)F)C1 (stereo unspecified)	none
COc1cccc(-c2nc(-c3cccs3)no2)c1	SKN-1 block 46.2
Cc1nnsc1C(=O)Nc1ccccc1Cl	none
CCOc1ccc(-n2nc3ccc(N)cc3n2)cc1	none (not shown: Neddyl block)
O=C(CCCN1C(=O)c2cccc3cccc(c23)C1=O)N1CCN(c2ccc(F)cc2)CC1	none
O=C(O)CCNc1cc(N2CCN(C(=O)c3ccco3)CC2)c2noc3c2c1C(=O)c1ccccc1-3	DDE Tn6 FP inh 46
Nc1c(C(=O)NC2CC2)c2nc3ccccc3nc2n1-c1ccc2c(c1)OCO2	Neddyl block active
COc1cc(C=c2c3ccccc3n3c2cc(-c2ccccc2)[n+]3C)cc(OC)c1OC	DDE Tn6 FP inh 17 (not shown: Neddyl block)
CCOC(=O)N1CCN(CCc2ccccc2)CC1	none
COc1ccc(-c2cn3cccnc3n2)cc1NC(=O)C(C)Oc1ccccc1 (stereo unspecified)	none (not shown: Neddyl block)
CC1(C)Cc2ccccc2-c2nnc(SCc3ccc(C#N)cc3)n21	none
CCN(CC)S(=O)(=O)c1ccc(C(=O)NNC(=O)c2csc(N3CCOCC3)n2)cc1	none
COc1cccc(-c2cccc(NC(=O)C3CCN(CC4CCOC4)CC3)c2)c1 (stereo unspecified)	SKN-1 block 46
Fc1ccc(Nc2nc(NCc3ccco3)c3ccccc3n2)cc1	Neddyl block active
COc1ccc(C(=O)CN2CCN(c3ncccn3)CC2)cc1	none
O=C(Nc1ccccc1)c1ccc(-c2ccccc2Cl)o1	none
